# pIC50: −log10 of the molar value.
# Tested on: HeLa
# Test: Inhibitory concentration against human immunodeficiency virus type 1 (with K103N/G190A resistant mutation) was determined in HeLa-CD4 MAGI assay
# Type: functional, cell-based
# In short: (§1)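 Tested against a panel of recombinant, isogenic HIV-1 viruses, wild type and NNRTI-resistant strains carrying engineered single or double RT mutations. The readout was IC50.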
row,Compound,pIC50
1,CCCc1c(O)nc2ccc(Cl)cc2c1OCC1CCCCC1,< 5.70
2,CCC(C)C#COc1c(C(C)C)c(O)nc2ccc(F)cc12 (stereo not given),6.64
3,CCCc1c(O)nc2ccc(Cl)cc2c1OC#CC1CC1,6.52
4,CC(C)Cc1c(O)nc2ccc(Cl)cc2c1OC1CCCC1,< 5.70
5,CCCc1c(O)nc2ccc(F)c([N+](=O)[O-])c2c1OCC1CCC1,< 5.70
6,CC(C)c1c(O)nc2ccc(F)cc2c1OCC1CCC1,6.28
7,CC(C)c1c(O)nc2ccc(Cl)cc2c1OCC1CCC1,6.25

# Tested on: HeLa
# Test: Inhibitory concentration against human immunodeficiency virus type 1 (with K103N/V108I resistant mutation) was determined in HeLa-CD4 MAGI assay
# Type: functional, cell-based
# In short: as §1
row,Compound,pIC50
1,CCCc1c(O)nc2ccc(Cl)cc2c1OCC1CCCCC1,< 5.70
2,CCC(C)C#COc1c(C(C)C)c(O)nc2ccc(F)cc12 (stereo not given),< 5.70
3,CCCc1c(O)nc2ccc(Cl)cc2c1OC#CC1CC1,5.85
4,CC(C)Cc1c(O)nc2ccc(Cl)cc2c1OC1CCCC1,< 5.70
5,CCCc1c(O)nc2ccc(F)c([N+](=O)[O-])c2c1OCC1CCC1,< 5.70
6,CC(C)c1c(O)nc2ccc(F)cc2c1OCC1CCC1,< 5.70
7,CC(C)c1c(O)nc2ccc(Cl)cc2c1OCC1CCC1,< 5.70

# Tested on: HeLa
# Test: Inhibitory concentration against human immunodeficiency virus type 1 (with K103N/Y181C resistant mutation) was determined in HeLa-CD4 MAGI assay
# Type: functional, cell-based
# In short: as §1
row,Compound,pIC50
1,CCCc1c(O)nc2ccc(Cl)cc2c1OCC1CCCCC1,< 5.70
2,CCC(C)C#COc1c(C(C)C)c(O)nc2ccc(F)cc12 (stereo not given),6.19
3,CCCc1c(O)nc2ccc(Cl)cc2c1OC#CC1CC1,5.74
4,CC(C)Cc1c(O)nc2ccc(Cl)cc2c1OC1CCCC1,< 5.70
5,CCCc1c(O)nc2ccc(F)c([N+](=O)[O-])c2c1OCC1CCC1,< 5.70
6,CC(C)c1c(O)nc2ccc(F)cc2c1OCC1CCC1,< 5.70
7,CC(C)c1c(O)nc2ccc(Cl)cc2c1OCC1CCC1,< 5.70

# Tested on: HeLa
# Test: Inhibitory concentration against human immunodeficiency virus type 1 (with V106A/Y181C resistant mutation) was determined in HeLa-CD4 MAGI assay
# Type: functional, cell-based
# In short: as §1
row,Compound,pIC50
1,CCCc1c(O)nc2ccc(Cl)cc2c1OCC1CCCCC1,< 5.70
2,CCC(C)C#COc1c(C(C)C)c(O)nc2ccc(F)cc12 (stereo not given),6.89
3,CCCc1c(O)nc2ccc(Cl)cc2c1OC#CC1CC1,6.92
4,CC(C)Cc1c(O)nc2ccc(Cl)cc2c1OC1CCCC1,< 5.70
5,CCCc1c(O)nc2ccc(F)c([N+](=O)[O-])c2c1OCC1CCC1,6.00
6,CC(C)c1c(O)nc2ccc(F)cc2c1OCC1CCC1,< 5.70
7,CC(C)c1c(O)nc2ccc(Cl)cc2c1OCC1CCC1,5.72

# Tested on: HeLa
# Test: Inhibitory concentration against human immunodeficiency virus type 1 (with V108I/Y181C resistant mutation) was determined in HeLa-CD4 MAGI assay
# Type: functional, cell-based
# In short: as §1
row,Compound,pIC50
1,CCCc1c(O)nc2ccc(Cl)cc2c1OCC1CCCCC1,6.00
2,CCC(C)C#COc1c(C(C)C)c(O)nc2ccc(F)cc12 (stereo not given),6.85
3,CCCc1c(O)nc2ccc(Cl)cc2c1OC#CC1CC1,6.64
4,CC(C)Cc1c(O)nc2ccc(Cl)cc2c1OC1CCCC1,5.96
5,CCCc1c(O)nc2ccc(F)c([N+](=O)[O-])c2c1OCC1CCC1,< 5.70
6,CC(C)c1c(O)nc2ccc(F)cc2c1OCC1CCC1,6.15
7,CC(C)c1c(O)nc2ccc(Cl)cc2c1OCC1CCC1,6.36

# Tested on: MT4
# Test: Ratio of cytotoxic concentration to that of inhibitory concentration as selectivity index was determined by MT-4 assay
# Type: functional, Homo sapiens
# In short: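 Index is the IC50 in uninfected MT4 cells divided by the antiviral IC50 in MT4 cells infected with wild-type HIV-1 or the nevirapine-resistant strain carrying RT mutation Y181C.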
row,Compound,Ratio
1,CCCc1c(O)nc2ccc(Cl)cc2c1OCC1CCCCC1,>40000
2,CCC(C)C#COc1c(C(C)C)c(O)nc2ccc(F)cc12 (stereo not given),>6500
3,CCCc1c(O)nc2ccc(Cl)cc2c1OC#CC1CC1,>8000
4,CC(C)Cc1c(O)nc2ccc(Cl)cc2c1OC1CCCC1,>40000
5,CCCc1c(O)nc2ccc(F)c([N+](=O)[O-])c2c1OCC1CCC1,>8000
6,CC(C)c1c(O)nc2ccc(F)cc2c1OCC1CCC1,>500
7,CC(C)c1c(O)nc2ccc(Cl)cc2c1OCC1CCC1,>500

# Tested on: MT4
# Test: Inhibitory concentration against wild type human immunodeficiency virus type 1 was determined by MT-4 assay
# Type: functional, cell-based
row,Compound,pIC50
1,CCCc1c(O)nc2ccc(Cl)cc2c1OCC1CCCCC1,5.29
2,CCC(C)C#COc1c(C(C)C)c(O)nc2ccc(F)cc12 (stereo not given),7.77
3,CCCc1c(O)nc2ccc(Cl)cc2c1OC#CC1CC1,6.96
4,CC(C)Cc1c(O)nc2ccc(Cl)cc2c1OC1CCCC1,7.28
5,CCCc1c(O)nc2ccc(F)c([N+](=O)[O-])c2c1OCC1CCC1,5.92
6,CC(C)c1c(O)nc2ccc(F)cc2c1OCC1CCC1,7.59
7,CC(C)c1c(O)nc2ccc(Cl)cc2c1OCC1CCC1,7.54

# Tested on: Human immunodeficiency virus 1
# Test: Inhibitory concentration against wild type human immunodeficiency virus type 1 was determined by recombinant virus assay
# Type: functional, organism-based
# In short: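 Isogenic recombinant HIV-1 carrying wild-type RT, tested in parallel with a panel of NNRTI-resistant RT mutants built on the same background; activity reported as IC50.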
row,Compound,pIC50
1,CCCc1c(O)nc2ccc(Cl)cc2c1OCC1CCCCC1,5.92
2,CCC(C)C#COc1c(C(C)C)c(O)nc2ccc(F)cc12 (stereo not given),7.55
3,CCCc1c(O)nc2ccc(Cl)cc2c1OC#CC1CC1,7.42
4,CC(C)Cc1c(O)nc2ccc(Cl)cc2c1OC1CCCC1,6.82
5,CCCc1c(O)nc2ccc(F)c([N+](=O)[O-])c2c1OCC1CCC1,5.96
6,CC(C)c1c(O)nc2ccc(F)cc2c1OCC1CCC1,7.31
7,CC(C)c1c(O)nc2ccc(Cl)cc2c1OCC1CCC1,7.82

# Tested on: MT4
# Test: Inhibitory concentration against nevirapine resistant strain (with Y181C mutation in HIV-1 RT gene) of human immunodeficiency virus type 1 was determined by MT-4 assay
# Type: functional, cell-based
row,Compound,pIC50
1,CCCc1c(O)nc2ccc(Cl)cc2c1OCC1CCCCC1,5.89
2,CCC(C)C#COc1c(C(C)C)c(O)nc2ccc(F)cc12 (stereo not given),7.49
3,CCCc1c(O)nc2ccc(Cl)cc2c1OC#CC1CC1,6.92
4,CC(C)Cc1c(O)nc2ccc(Cl)cc2c1OC1CCCC1,5.80
5,CCCc1c(O)nc2ccc(F)c([N+](=O)[O-])c2c1OCC1CCC1,5.74
6,CC(C)c1c(O)nc2ccc(F)cc2c1OCC1CCC1,6.64
7,CC(C)c1c(O)nc2ccc(Cl)cc2c1OCC1CCC1,6.64

# Tested on: HeLa
# Test: Inhibitory concentration against human immunodeficiency virus type 1 (with G190A resistant mutation) was determined in HeLa-CD4 MAGI assay
# Type: functional, cell-based
# In short: as §1
row,Compound,pIC50
1,CCCc1c(O)nc2ccc(Cl)cc2c1OCC1CCCCC1,6.59
2,CCC(C)C#COc1c(C(C)C)c(O)nc2ccc(F)cc12 (stereo not given),7.68
3,CCCc1c(O)nc2ccc(Cl)cc2c1OC#CC1CC1,7.82
4,CC(C)Cc1c(O)nc2ccc(Cl)cc2c1OC1CCCC1,7.38
5,CCCc1c(O)nc2ccc(F)c([N+](=O)[O-])c2c1OCC1CCC1,6.27
6,CC(C)c1c(O)nc2ccc(F)cc2c1OCC1CCC1,7.80
7,CC(C)c1c(O)nc2ccc(Cl)cc2c1OCC1CCC1,8.05

# Tested on: HeLa
# Test: Inhibitory concentration against human immunodeficiency virus type 1 (with K103N resistant mutation) was determined in HeLa-CD4 MAGI assay
# Type: functional, cell-based
# In short: as §1
row,Compound,pIC50
1,CCCc1c(O)nc2ccc(Cl)cc2c1OCC1CCCCC1,< 5.70
2,CCC(C)C#COc1c(C(C)C)c(O)nc2ccc(F)cc12 (stereo not given),6.27
3,CCCc1c(O)nc2ccc(Cl)cc2c1OC#CC1CC1,< 5.70
4,CC(C)Cc1c(O)nc2ccc(Cl)cc2c1OC1CCCC1,< 5.70
5,CCCc1c(O)nc2ccc(F)c([N+](=O)[O-])c2c1OCC1CCC1,< 5.70
6,CC(C)c1c(O)nc2ccc(F)cc2c1OCC1CCC1,5.77
7,CC(C)c1c(O)nc2ccc(Cl)cc2c1OCC1CCC1,6.25

# Tested on: HeLa
# Test: Inhibitory concentration against human immunodeficiency virus type 1 (with V106A resistant mutation) was determined in HeLa-CD4 MAGI assay
# Type: functional, cell-based
# In short: as §1
row,Compound,pIC50
1,CCCc1c(O)nc2ccc(Cl)cc2c1OCC1CCCCC1,< 5.70
2,CCC(C)C#COc1c(C(C)C)c(O)nc2ccc(F)cc12 (stereo not given),6.38
3,CCCc1c(O)nc2ccc(Cl)cc2c1OC#CC1CC1,6.66
4,CC(C)Cc1c(O)nc2ccc(Cl)cc2c1OC1CCCC1,5.82
5,CCCc1c(O)nc2ccc(F)c([N+](=O)[O-])c2c1OCC1CCC1,< 5.70
6,CC(C)c1c(O)nc2ccc(F)cc2c1OCC1CCC1,5.72
7,CC(C)c1c(O)nc2ccc(Cl)cc2c1OCC1CCC1,6.42

# Tested on: HeLa
# Test: Inhibitory concentration against human immunodeficiency virus type 1 (with V108I resistant mutation) was determined in HeLa-CD4 MAGI assay
# Type: functional, cell-based
# In short: as §1
row,Compound,pIC50
1,CCCc1c(O)nc2ccc(Cl)cc2c1OCC1CCCCC1,< 5.70
2,CCC(C)C#COc1c(C(C)C)c(O)nc2ccc(F)cc12 (stereo not given),6.96
3,CCCc1c(O)nc2ccc(Cl)cc2c1OC#CC1CC1,7.22
4,CC(C)Cc1c(O)nc2ccc(Cl)cc2c1OC1CCCC1,6.55
5,CCCc1c(O)nc2ccc(F)c([N+](=O)[O-])c2c1OCC1CCC1,~6.00
6,CC(C)c1c(O)nc2ccc(F)cc2c1OCC1CCC1,6.36
7,CC(C)c1c(O)nc2ccc(Cl)cc2c1OCC1CCC1,7.10

# Tested on: HeLa
# Test: Inhibitory concentration against human immunodeficiency virus type 1 (with Y181C resistant mutation) was determined in HeLa-CD4 MAGI assay
# Type: functional, cell-based
# In short: as §1
row,Compound,pIC50
1,CCCc1c(O)nc2ccc(Cl)cc2c1OCC1CCCCC1,6.16
2,CCC(C)C#COc1c(C(C)C)c(O)nc2ccc(F)cc12 (stereo not given),7.08
3,CCCc1c(O)nc2ccc(Cl)cc2c1OC#CC1CC1,7.04
4,CC(C)Cc1c(O)nc2ccc(Cl)cc2c1OC1CCCC1,7.43
5,CCCc1c(O)nc2ccc(F)c([N+](=O)[O-])c2c1OCC1CCC1,< 5.70
6,CC(C)c1c(O)nc2ccc(F)cc2c1OCC1CCC1,6.55
7,CC(C)c1c(O)nc2ccc(Cl)cc2c1OCC1CCC1,6.68

# Tested on: HeLa
# Test: Inhibitory concentration against human immunodeficiency virus type 1 (with Y188C resistant mutation) was determined in HeLa-CD4 MAGI assay
# Type: functional, cell-based
# In short: as §1
row,Compound,pIC50
1,CCCc1c(O)nc2ccc(Cl)cc2c1OCC1CCCCC1,7.64
2,CCC(C)C#COc1c(C(C)C)c(O)nc2ccc(F)cc12 (stereo not given),7.68
3,CCCc1c(O)nc2ccc(Cl)cc2c1OC#CC1CC1,7.15
4,CC(C)Cc1c(O)nc2ccc(Cl)cc2c1OC1CCCC1,7.23
5,CCCc1c(O)nc2ccc(F)c([N+](=O)[O-])c2c1OCC1CCC1,6.60
6,CC(C)c1c(O)nc2ccc(F)cc2c1OCC1CCC1,7.52
7,CC(C)c1c(O)nc2ccc(Cl)cc2c1OCC1CCC1,7.49

# — ChEMBL document CHEMBL1138845, “Design of non-nucleoside inhibitors of HIV-1 reverse transcriptase with improved drug resistance properties. 2” (J Med Chem, 2004)
